Results on two substances are retold here after article PMC7147967 (Nature nanotechnology, 2020).

Data set [1] concerns MCF-7/C6 tumour tissue. The data set is described as follows: Tumour tissue analysis after three injections. The format is in vivo, Balb/c nude mice. The conditions noted are these: 3 consecutive q.o.d. injections, 8 mg/kg, n = 6. The method, boiled down:
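MCF-7/C6 tumour-bearing Balb/c nude mice were sacrificed after three i.v. injections given every other day. Excised tumours were processed for H&E staining, Ki-67 staining, fluorescence imaging of sections and high-magnification TEM.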

The test system of data set [2] is MCF-7/C6 HER2+ breast cancer. The data set is described as follows: In vivo therapeutic effect, MCF-7/C6 xenograft. Details: species or system Balb/c nude mice. The settings on record: 8 mg/kg i.v., 8 times q.o.d., n = 8 per group. In short, it runs like this: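 Balb/c nude mice bearing s.c. flank MCF-7/C6 tumours (5×10^6 cells) were randomised into five groups 10 days after inoculation. Groups received PBS or test nanoparticles i.v. every 48 h. Tumour volume and body weight were measured twice weekly over the 40-day treatment, and survival was followed. Data are mean ± s.d.; t-test or ANOVA.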

Data set [3] has as its target Soluble extracellular domain of HER2 protein (Homo sapiens, UniProt P04626). The data set is described as follows: Fibrillar transformation of NPs on interaction with HER2 protein. The settings on record: TEM/DLS, over 24 h, HER2 protein/peptide ligand 1:1000. In short, it runs like this: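 Soluble HER2 extracellular domain (HEK 293-expressed) was added to fresh nanoparticles (99% water, 20 μM) at a HER2/peptide ligand ratio of 1:1000. At 0.5, 6 and 24 h, samples were taken for DLS size and zeta potential, CD, and TEM with uranyl acetate staining. Bis-pyrene AIE fluorescence was followed over time to track transformation.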

Data set [4] is described as follows: Size of nanoparticles by DLS and TEM. The format is physicochemical. The conditions noted are these: fresh NPs, 99% water content (H2O:DMSO 99:1), 20 μM. In short, it runs like this:
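Peptide in DMSO was diluted with DMSO/deionized water mixtures to give a range of water contents. Nanoparticle formation was checked by UV–vis absorption and fluorescence spectra. Freshly made nanoparticles (99% water, 20 μM) were sized by DLS and by TEM with uranyl acetate staining.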

Take BP-GGAAK-PEG1000 [NPs4]: the “cell kill in tumour sections (H&E)” value in data set [1] is “No significant cell kill was detected”. Further, in data set [2], the “time within which all mice died” value is no more than 60 days. The “structural transformation after treatment with HER2 protein” value in data set [3] was “did not reveal any significant changes”. The diameter of nanoparticles entry in data set [4] is “around 20 nm”.
In the same order, the values of BP-FFVLK-PEG1000 [NPs3] are “No significant cell kill was detected”, no more than 57 days, “did not reveal any significant changes” and 25–60 nm.
